CAL PDZ FP-1 – untagged CAL PDZ binding inhibitors, primary screen, biochemical, fluorescence polarization, HTS | purified CAL PDZ, TMR-peptide fluorescence polarization, 1 h | inhibition, % at 24.9 µM | 300,000 tested, 0.92% active;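 active = mean inhibition of at least 30% with at least half of replicates also reaching 30%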
CAL PDZ FP-2 – CAL PDZ peptide-binding inhibitors, primary screen, biochemical, fluorescence polarization, Cer-tagged CAL PDZ, HTS; Golgi-associated PDZ and coiled-coil motif-containing protein (Homo sapiens), Q9HD26; purified CAL PDZ, TMR-peptide fluorescence polarization, 1 h; inhibition, % at 20 µM; 330,000 tested, 0.02% active; AID 504414, 2011;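 active = highest replicate inhibition of at least 40%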
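Test system: tagged CAL PDZ domain / Buffer or medium: sodium phosphate/NaCl buffer pH 7.4 with TCEP, IgG, Thesit / Reagent: TMR-labelled reporter peptide T*-PRC34 bound in PDZ groove / Compound dosing: single point, 20 µM / Schedule: 1 h incubation at room temperature before polarization reading / Technique: fluorescence polarization (mP) / Benchmarks: unlabelled peptide, DMSO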
PGC1a acetyl inh – inhibitors of PGC1a acetylation signal, primary screen, cell-based, U2OS, AlphaScreen, inhibitor mode; 350,000 tested, 0.17% active; inhibition, % at 15.6 µM; AID 651687, 2012; AlphaScreen anti-acetyl-lysine; with virally co-expressed GCN5 acetyltransferase;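 active = every replicate shows inhibition of at least 40%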
ARNT-TACC3 inh – disruptors of ARNT/TACC3 protein interaction, primary screen, biochemical, AlphaScreen, single concentration; Transforming acidic coiled-coil-containing protein 3 (Homo sapiens), Q9Y6A5; AlphaScreen His-ARNT PAS-B/GST-TACC3 binding, luminescence; TACC3 fragment carries E629A point mutation; inhibition, % at 9.99 µM; 390,000 tested, 0.66% active;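 active = mean inhibition of replicates at least 50% and at least half of replicates each reaching 50%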
F508del corr – F508del CFTR correction, initial screen, CFBE line, single point. AID 720511, 2013. 350,000 tested, 0.36% active. activity (quench increase), % at 7.58 µM. CFBE cells, YFP halide quenching; stimulated with forskolin plus potentiator P3; % fluorescence drop versus neutral controls;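 active = mean added fluorescence quench of at least 8% versus neutral control, with both replicates also reaching 8%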;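 also: cells transiently co-express mutant CFTR-F508del with the halide-sensitive YFP; corrector assay measuring rescue of mutant channel to the surface after 24 h compound exposure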
miR-122 sensor – miR-122 Renilla sensor signal increase in Huh7, primary screen, miR-122 inhibitor project, cell-based, single point, plate reader. Huh7 miR-122 Renilla luciferase sensor, 48 h; neutral wells = 0, positive control = 100. activation (reporter increase), % at 12.5 µM. 340,000 tested, 0.3% active. AID 602342, 2012;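 active = mean replicate activation score at least 90 and every replicate individually at or above 90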;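 also: higher luciferase means less miR-122 activity so hits act as miR-122 inhibitors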
Hits are given with their value; – = inactive; · = no result shown; ! = not active in a repeat. Only some compounds are listed: those with a hit (about 1.7% of all), similar ones and a draw of the others.

SMILES	CAL PDZ FP-1	CAL PDZ FP-2	PGC1a acetyl inh	ARNT-TACC3 inh	F508del corr	miR-122 sensor
C[C@@H]1CN([C@@H](C)CO)C(=O)Cc2cc(NS(=O)(=O)c3cn(C)cn3)ccc2O[C@H]1CN(C)C(=O)Nc1ccc2c(c1)OCO2	·	·	–	–	–	–
C[C@@H]1CN([C@H](C)CO)S(=O)(=O)c2ccc(Br)cc2O[C@@H]1CN(C)CC1CC1	·	·	–	–	–	–
Cc1cccc(CS(=O)(=O)c2nnc([C@H](Cc3ccccc3)NC(=O)OC(C)(C)C)o2)c1	–	–	59.8	–	·	–
O=C(NCCc1ccccc1)c1ncn[nH]1	–	–	–	–	·	–
O=C(COc1ccc(Cl)cc1)c1ccc(O)cc1O	55	–	–	–	–	–
CCC(=O)Nc1ccc2c(c1)C(=O)N(C)C[C@H](OC)[C@H](C)CN(CC1CCOCC1)[C@H](C)CO2	·	·	–	–	–	–
N#CCC(=O)Nc1ccc(C(=O)OCC(=O)NCc2ccc3c(c2)OCO3)cc1	–	–	–	·	–	·
Cc1ccc(S(=O)(=O)Nc2ccc3c(c2)CC(=O)N([C@@H](C)CO)C[C@@H](C)[C@H](CN(C)S(=O)(=O)c2c(C)noc2C)O3)cc1	·	·	–	–	–	–
Cc1ccc(-c2nnc(Nc3ccc4c(c3)OCO4)c3ccccc23)cc1S(N)(=O)=O	·	–	·	–	–	179.9
COc1ccc2c3c(n(C)c2c1)[C@@H](CO)N(CC1CCCC1)CC31CCN(C(C)=O)CC1	·	·	·	·	–	·
CN(C)C1(CNC(=S)Nc2ccccc2C(F)(F)F)CCCCC1	60.8	–	·	–	–	·
C[C@@H]1CN([C@H](C)CO)C(=O)CCCn2nncc2CO[C@@H]1CN(C)S(=O)(=O)c1cn(C)cn1	·	·	100.7!	–	–	–
C[C@H]1CN([C@@H](C)CO)S(=O)(=O)c2ccc(C3=CCCCC3)cc2O[C@@H]1CN(C)C(=O)Cc1ccncc1	·	·	–	–	8.5	–
C[C@@H]1CCCCO[C@H](CN(C)C(=O)Cc2ccccc2)[C@H](C)CN([C@@H](C)CO)C(=O)c2cc(NC(=O)Nc3ccc4c(c3)OCO4)ccc2O1	·	·	–	–	–	–
C[C@@H]1CN([C@@H](C)CO)S(=O)(=O)c2ccc(C#C[C@@H](C)O)cc2O[C@H]1CN(C)C(=O)C1CC1	·	·	–	–	–	–
COc1ccc(S(=O)(=O)NCC2CCCO2)cc1Cl (stereo not given)	–	–	–	–	–	–
CC1CCN(Cc2nnnn2CCCC(=O)NCCc2cnn(C)c2)CC1	113	–	–	–	–	–
C[C@@H]1CN([C@@H](C)CO)C(=O)c2cc(NC(=O)CCC(F)(F)F)ccc2O[C@@H]1CN(C)S(=O)(=O)c1ccc(Cl)cc1	·	·	–	–	–	–
C=C1C(=O)C23CCC4C(C)(C(=O)OC)CCCC4(C)C2CCC1(O)C3 (stereo not given)	–	–	76.3	–	–	–
COc1ccc(-c2csc(NC(=S)NC(=O)/C=C/c3ccco3)n2)cc1OC	–	–	–	–	9.7	–
C/C(=N\NC(=O)c1cccc(Br)c1)c1ccccn1	–	–	·	45	–	–
COc1ccc2nc(/C=N/NC(=O)[C@H](CCSC)NC(=O)OC(C)(C)C)ccc2c1	–	–	·	–	·	·
CN1CCC(C2(O)c3ccccc3CSc3sccc32)CC1 (stereo not given)	110	·	–	–	·	–
CCS(=O)(=O)Nc1ccc2c(c1)C(=O)N(C)C[C@H](OC)[C@H](C)CN(C(C)=O)[C@H](C)CO2	·	·	–	–	–	–
Cc1ccc(S(=O)(=O)N2CCOCC2)cc1NC(=O)COC(=O)c1ccc(OCc2c(C)noc2C)cc1	–	–	·	–	·	–
SMILES	CAL PDZ FP-1	CAL PDZ FP-2	PGC1a acetyl inh	ARNT-TACC3 inh	F508del corr	miR-122 sensor
COc1cc(SC)ccc1C(=O)OC(C)C(=O)Nc1ccc(NC(C)=O)cc1 (stereo not given)	56	–	·	–	–	–
O=C1CN(S(=O)(=O)Cc2ccccc2)C[C@H]2[C@H](c3ccc(C#Cc4cccc(F)c4)cc3)[C@@H](CO)N12	·	·	–	·	–	·
Nc1c2c(nc3ccccc13)CCCC2	–	–	–	–	16.5!	–
C[C@@H]1CCCCO[C@H](CN(C)Cc2ccccc2)[C@@H](C)CN([C@@H](C)CO)C(=O)c2cc(NC(=O)C3CCCCC3)ccc2O1	·	·	–	–	–	–
Cc1ccccc1S(=O)(=O)N1CC(=O)N2[C@H](C1)[C@H](c1ccc(C#Cc3ccccc3)cc1)[C@@H]2CO	·	·	–	·	–	·
Cc1nn(C)c(=O)c(N)c1-c1cc(-c2ccc(Cl)c(Cl)c2)n[nH]1	·	·	–	·	–	–
CCc1nc(C)cn1S(=O)(=O)c1ccc([N+](=O)[O-])cc1	–	–	–	–	–	–
C/C(=N\NC(=O)c1ccccc1Cl)c1ccccn1	–	–	·	67	–	–
C=C1C(=O)O[C@@H]2[C@H]1[C@@H](OC(=O)/C(C)=C/C)C/C(C)=C\C(=O)/C=C(\C)[C@@H]2O	–	–	–	–	9.7	–
COc1ccc(NC(=O)N(C)C[C@H]2Oc3ccc(NS(=O)(=O)c4cn(C)cn4)cc3C(=O)N([C@@H](C)CO)C[C@H]2C)cc1	·	·	–	–	–	–
CCc1cccc(CC)c1NC(=O)COC(=O)C1(c2ccc(Cl)cc2)CCCC1	·	–	·	–	·	113
COc1ccc(CCNc2nc(=S)[nH]c3cc(OC)c(OC)cc23)cc1OC	–	–	·	55.6	–	·
CN1CCN(C(=O)C[C@H]2C[C@H]3c4cc(NC(=O)c5cccnc5)ccc4O[C@H]3[C@@H](CO)O2)CC1	·	·	–	–	–	–
Cc1ccc(-n2nnnc2SCC(=O)NC(C(=O)O)(c2ccccc2)c2ccccc2)cc1C	–	–	–	–	13	·
C[C@@H]1CN([C@@H](C)CO)C(=O)c2cc(NC(=O)Nc3ccc4c(c3)OCO4)ccc2O[C@H]1CN(C)S(=O)(=O)c1ccccc1	·	·	–	–	–	–
C[C@H](CO)N1C[C@H](C)[C@@H](CN(C)Cc2ccc(Cl)c(Cl)c2)Oc2c(NS(=O)(=O)c3ccc(Cl)cc3)cccc2C1=O	·	·	–	–	–	–
C=CCn1cnnc1SCC(=O)N(C)CC1COc2ccccc2O1 (stereo not given)	48.0	–	–	–	–	–
C[C@@H]1CN([C@H](C)CO)C(=O)c2cc(NC(=O)CCCN(C)C)ccc2O[C@@H](C)CCCCO[C@@H]1CN(C)C(=O)Nc1ccccc1	·	·	–	–	–	–
C/C(=N/NC(N)=S)c1cc2ccc(O)cc2oc1=O	–	–	–	39.4	–	–
CCOC(=O)c1ccc(-n2ccnc2)c(NC(=O)c2cccc(Br)c2)c1	·	–	·	–	–	128
